Assay [1] addresses Baculoviral IAP repeat-containing protein 3 (Homo sapiens) (UniProt Q13489). The experiment in a line: Induction of cIAP2 degradation in human MM1.S cells at 1 uM incubated for 16 hrs by western blot analysis. It is filed as cell-based. In short, it runs like this: (§1)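 MM.1S cells treated 16 h at the stated concentration. Lysed, run on SDS-PAGE and transferred to PVDF. Probed with primary antibodies overnight at 4 °C, then HRP secondaries, with ECL detection. Band densitometry normalized to loading control and to DMSO-treated cells. Averages of at least three independent experiments.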
In general terms: A western blot detects proteins with antibodies after separation by electrophoresis.

The subject of the next assay is SU-DHL-6. The experiment in a line: Cytotoxicity against human SU-DHL-6 cells assessed as reduction in cell viability measured after 96 hrs in presence of TNF-alpha by CellTiter-Glo luminescent assay. It is filed as functional, cell-based. The conditions noted are these: SU-DHL-6, 96 h. Summed up: (§2)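 Cells seeded with compound at indicated concentrations ± TNF-α 1 ng/mL, incubated 96 h at 37 °C; viability by CellTiter-Glo luminescence, normalized to DMSO control; mean ± SD of biological triplicates. NCI-H929 cultured in RPMI-1640/10% FBS with 2-mercaptoethanol and sodium pyruvate; other lines in RPMI-1640/10% FBS, 37 °C, 5% CO2.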
A general note: Cellular ATP, detected with luciferase, serves as a proxy for viable cell number.

Another assay relates to NCI-H929. The experiment in a line: Cytotoxicity against human NCI-H929 cells assessed as reduction in cell viability measured after 96 hrs in presence of TNF-alpha by CellTiter-Glo luminescent assay. It counts as functional, cell-based. Conditions: NCI-H929, 96 h. Summed up:
as §2

The test system of a further assay is JJN-3. The experiment in a line: Cytotoxicity against human JJN-3 cells assessed as reduction in cell viability measured after 96 hrs in presence of TNF-alpha by CellTiter-Glo luminescent assay. The conditions noted are these: JJN-3, 96 h. It counts as functional, cell-based. Summed up: (§3)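 Cells kept in RPMI-1640 with 10% FBS, 1% penicillin/streptomycin and 1% L-glutamine at 37 °C, 5% CO2. Seeded with compounds and incubated 96 h at 37 °C with TNF-α at 1 ng/mL. Viability read by CellTiter-Glo luminescence and normalized to DMSO-treated control. Mean ± SD of biological triplicates.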

A further assay deals with RPMI-8226. The experiment in a line: Cytotoxicity against human RPMI-8226 cells assessed as reduction in cell viability measured after 96 hrs in presence of TNF-alpha by CellTiter-Glo luminescent assay. It is filed as functional, cell-based. Conditions: RPMI-8226, 96 h. In short, it runs like this:
as §3

The test system of a further assay is SUD4. The experiment in a line: Cytotoxicity against human SU-DHL-4 cells assessed as reduction in cell viability measured after 96 hrs in presence of TNF-alpha by CellTiter-Glo luminescent assay. The conditions noted are these: SU-DHL-4, 96 h. It counts as functional, cell-based. Summed up:
as §3

Assay [2] has as its target Baculoviral IAP repeat-containing protein 2 (Homo sapiens) (UniProt Q13490). The experiment in a line: Induction of cIAP1 degradation in human MM1.S cells assessed as remaining protein level at 0.1 uM incubated for 16 hrs by western blot analysis. It counts as cell-based. In short, it runs like this: (§4)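 Lysed, run on SDS-PAGE and transferred to PVDF. Probed with primary antibodies overnight at 4 °C, then HRP secondaries, with ECL detection. Band densitometry normalized to loading control and to DMSO-treated cells. Averages of at least three independent experiments.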

The target in assay [3] is Baculoviral IAP repeat-containing protein 3 (Homo sapiens) (UniProt Q13489). The experiment in a line: Induction of cIAP2 degradation in human MM1.S cells assessed as remaining protein level at 0.1 uM incubated for 16 hrs by western blot analysis. It is filed as cell-based. Summed up:
as §4

Assay [4] deals with von Hippel-Lindau disease tumor suppressor (Homo sapiens) (UniProt P40337). The experiment in a line: Induction of VHL19 degradation in human MM1.S cells at 1 uM incubated for 16 hrs by western blot analysis. It is filed as cell-based. In short, it runs like this: as §1
Another assay has as its system MOLM-13. The experiment in a line: Cytotoxicity against human MOLM-13 cells assessed as reduction in cell viability measured after 96 hrs in presence of TNF-alpha by CellTiter-Glo luminescent assay. It counts as functional, cell-based. The conditions noted are these: MOLM-13, 96 h. In short, it runs like this: as §3
The target in assay [5] is von Hippel-Lindau disease tumor suppressor (Homo sapiens) (UniProt P40337). The experiment in a line: Induction of VHL30 degradation in human MM1.S cells at 1 uM incubated for 16 hrs by western blot analysis. It counts as cell-based. Summed up: as §1
The test system of the next assay is DB. The experiment in a line: Cytotoxicity against human DB cells assessed as reduction in cell viability measured after 96 hrs in presence of TNF-alpha by CellTiter-Glo luminescent assay. It is filed as functional, cell-based. In short, it runs like this: as §3
The target of assay [6] is E3 ubiquitin-protein ligase XIAP (Homo sapiens) (UniProt P98170). The experiment in a line: Induction of XIAP degradation in human MM1.S cells at 1 uM incubated for 16 hrs by western blot analysis. It is filed as cell-based. Summed up:
as §1

In another assay the test system is HEL. The experiment in a line: Cytotoxicity against human HEL cells assessed as reduction in cell viability measured after 96 hrs in presence of TNF-alpha by CellTiter-Glo luminescent assay. It counts as functional, cell-based. Summed up: as §3
Another assay relates to K562. The experiment in a line: Cytotoxicity against human K562 cells assessed as reduction in cell viability measured after 96 hrs in presence of TNF-alpha by CellTiter-Glo luminescent assay. It is filed as functional, cell-based. The conditions noted are these: K562, 96 h. Summed up: as §3
Assay [7] concerns the target Baculoviral IAP repeat-containing protein 2 (Homo sapiens) (UniProt Q13490). The experiment in a line: Induction of cIAP1 degradation in human MM1.S cells at 1 uM incubated for 16 hrs by western blot analysis. It counts as cell-based. In short, it runs like this: as §1
Assay [8] deals with von Hippel-Lindau disease tumor suppressor (Homo sapiens) (UniProt P40337). The experiment in a line: Induction of VHL30 degradation in human MM1.S cells assessed as remaining protein level at 0.1 uM incubated for 16 hrs by western blot analysis. It counts as cell-based. In short, it runs like this:
as §1

Activity calls are given as the source filed them. No cut-off for these calls is given here.

Chain of von Hippel-Lindau disease tumor suppressor (Homo sapiens) (P40337 whole entry, looked up): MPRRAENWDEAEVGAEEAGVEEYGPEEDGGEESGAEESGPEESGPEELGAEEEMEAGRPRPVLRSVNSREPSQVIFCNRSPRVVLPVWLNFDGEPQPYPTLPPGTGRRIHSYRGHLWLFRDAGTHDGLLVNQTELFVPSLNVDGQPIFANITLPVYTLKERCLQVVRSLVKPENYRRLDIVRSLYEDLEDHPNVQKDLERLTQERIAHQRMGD
Chain of Baculoviral IAP repeat-containing protein 3 (Homo sapiens) (Q13489 whole entry): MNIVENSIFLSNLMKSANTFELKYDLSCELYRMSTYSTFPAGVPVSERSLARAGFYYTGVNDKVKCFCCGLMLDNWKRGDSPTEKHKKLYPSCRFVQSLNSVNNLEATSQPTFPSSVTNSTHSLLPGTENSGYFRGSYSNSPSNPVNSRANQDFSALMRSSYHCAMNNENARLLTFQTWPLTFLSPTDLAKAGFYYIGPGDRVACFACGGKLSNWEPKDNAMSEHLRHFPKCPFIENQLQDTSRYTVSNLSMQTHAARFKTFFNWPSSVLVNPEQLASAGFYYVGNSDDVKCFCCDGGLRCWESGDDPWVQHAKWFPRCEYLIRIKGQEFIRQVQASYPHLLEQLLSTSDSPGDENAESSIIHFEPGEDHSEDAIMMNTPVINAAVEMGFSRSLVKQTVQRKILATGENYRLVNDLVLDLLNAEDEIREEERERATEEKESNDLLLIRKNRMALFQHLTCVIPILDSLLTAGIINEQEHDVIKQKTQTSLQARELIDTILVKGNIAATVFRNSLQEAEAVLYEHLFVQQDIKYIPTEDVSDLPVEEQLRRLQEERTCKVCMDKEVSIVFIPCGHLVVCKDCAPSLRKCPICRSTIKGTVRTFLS
Chain of Baculoviral IAP repeat-containing protein 2 (Homo sapiens) (Q13490 whole entry): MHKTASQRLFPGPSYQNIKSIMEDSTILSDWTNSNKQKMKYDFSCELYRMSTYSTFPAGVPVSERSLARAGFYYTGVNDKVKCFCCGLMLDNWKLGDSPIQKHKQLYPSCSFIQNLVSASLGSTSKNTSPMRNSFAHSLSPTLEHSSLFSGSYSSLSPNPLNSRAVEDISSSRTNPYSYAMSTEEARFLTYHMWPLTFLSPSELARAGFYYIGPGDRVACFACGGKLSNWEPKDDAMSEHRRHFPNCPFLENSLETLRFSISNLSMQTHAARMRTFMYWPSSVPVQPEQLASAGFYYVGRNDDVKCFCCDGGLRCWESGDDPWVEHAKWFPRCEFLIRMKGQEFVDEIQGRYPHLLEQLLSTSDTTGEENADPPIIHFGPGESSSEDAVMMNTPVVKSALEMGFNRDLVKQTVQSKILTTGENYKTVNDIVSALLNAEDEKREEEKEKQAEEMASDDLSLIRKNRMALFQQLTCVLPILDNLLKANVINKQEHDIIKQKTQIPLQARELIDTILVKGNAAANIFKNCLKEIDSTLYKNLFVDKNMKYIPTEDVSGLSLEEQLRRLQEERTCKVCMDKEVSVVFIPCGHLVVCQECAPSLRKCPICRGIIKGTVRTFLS
Chain of E3 ubiquitin-protein ligase XIAP (Homo sapiens) (P98170 whole entry): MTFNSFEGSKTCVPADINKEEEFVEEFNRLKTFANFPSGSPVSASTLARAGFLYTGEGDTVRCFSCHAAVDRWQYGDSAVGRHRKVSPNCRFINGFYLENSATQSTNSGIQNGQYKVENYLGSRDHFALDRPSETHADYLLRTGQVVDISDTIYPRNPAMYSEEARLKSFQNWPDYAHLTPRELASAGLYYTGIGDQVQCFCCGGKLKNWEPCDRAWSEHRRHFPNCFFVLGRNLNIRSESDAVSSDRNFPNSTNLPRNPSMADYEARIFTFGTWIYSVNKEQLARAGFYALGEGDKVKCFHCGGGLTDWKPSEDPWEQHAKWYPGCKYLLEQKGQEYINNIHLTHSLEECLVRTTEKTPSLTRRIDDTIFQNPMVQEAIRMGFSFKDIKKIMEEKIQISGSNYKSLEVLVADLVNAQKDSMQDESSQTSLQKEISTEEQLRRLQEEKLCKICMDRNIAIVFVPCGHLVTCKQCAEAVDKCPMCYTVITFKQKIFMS

For orientation: IC50 means the concentration that gives 50% inhibition. Regarding `Cc1ncsc1-c1ccc(CNC(=O)[C@@H]2C[C@@H](O)CN2C(=O)[C@@H](NC(=O)C2(C#N)CC2)C(C)(C)C)cc1`, the result in assay [1], in [4], in [5], in [6] and in [7] was inactive. The IC50 in the assay with SU-DHL-6, with NCI-H929, with JJN-3, in the assay on RPMI-8226, with SUD4 and in the assay on MOLM-13 was above 10 µM throughout. For the same compound, the IC50 in the assay on DB, with HEL and with K562 was above 10 µM throughout. Moreover, the Activity in assay [2] is 95%; in assay [3], 81%; in assay [8], 95%.

The values above are taken from ChEMBL document CHEMBL5338733, “Heterobifunctional Ligase Recruiters Enable pan-Degradation of Inhibitor of Apoptosis Proteins” (J Med Chem, 2023).
